Reference: ChEMBL document CHEMBL3085645, “Design, synthesis and biological evaluation of phosphorodiamidate prodrugs of antiviral and anticancer nucleosides” (Eur J Med Chem, 2013)

Legend:
[1] = test system: Human immunodeficiency virus 2; experiment: Antiviral activity against HIV2 ROD infected in human CEM cells assessed as virus-induced giant cell formation after 4 days by microscopic analysis; type: functional, organism-based; conditions: Human immunodeficiency virus 2, ISOLATE ROD, CCRF-CEM, 96 h
How it was run: (§1)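 CEM cells (∼3 × 10^5 cells/cm3) infected with 100 CCID50/mL of HIV-1(IIIB) or HIV-2(ROD), seeded into wells with compound dilutions. Giant cell formation examined microscopically after 4 days at 37 °C.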

[2] = test system: Human immunodeficiency virus 1; experiment: Antiviral activity against HIV1 3B infected in human CEM cells assessed as virus-induced giant cell formation after 4 days by microscopic analysis; type: functional, organism-based; conditions: Human immunodeficiency virus 1, 3B, CCRF-CEM, 96 h; how it was run: as §1
[3] = test system: COLO 320; experiment: Cytostatic activity against human COLO320 cells assessed as growth inhibition after 3 days by particle counting analysis; type: functional, cell-based; conditions: COLO 320, 72 h
How it was run: (§2)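 Tumor cells seeded and exposed to a range of compound concentrations. Cell number counted with a particle counter after 2 days (L1210, L1210/TK) or 3 days (CEM, CEM/TK, HeLa, HeLa TK, Caco-2, Colo-320).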

[4] = test system: Caco-2; experiment: Cytostatic activity against human Caco2 cells assessed as growth inhibition after 3 days by particle counting analysis; type: functional, cell-based; conditions: Caco-2, 72 h; how it was run: as §2
[5] = test system: HeLa; experiment: Cytostatic activity against thymidine kinase-deficient human HeLa cells assessed as growth inhibition after 3 days by particle counting analysis; type: functional, cell-based; conditions: 72 h; how it was run: as §2
[6] = test system: HeLa; experiment: Cytostatic activity against human HeLa cells assessed as growth inhibition after 3 days by particle counting analysis; type: functional, cell-based; conditions: 72 h; how it was run: as §2
[7] = test system: CCRF-CEM; experiment: Cytostatic activity against thymidine kinase-deficient human CEM cells assessed as growth inhibition after 3 days by particle counting analysis; type: functional, cell-based; conditions: 72 h; how it was run: as §2
[8] = test system: CCRF-CEM; experiment: Cytostatic activity against human CEM cells assessed as growth inhibition after 3 days by particle counting analysis; type: functional, cell-based; conditions: 72 h; how it was run: as §2
[9] = test system: L1210; experiment: Cytostatic activity against thymidine kinase-deficient mouse L1210 cells assessed as growth inhibition after 2 days by particle counting analysis; type: functional, cell-based; conditions: L1210, 48 h; how it was run: as §2
[10] = test system: L1210; experiment: Cytostatic activity against mouse L1210 cells assessed as growth inhibition after 2 days by particle counting analysis; type: functional, cell-based; conditions: L1210, 48 h; how it was run: as §2
[11] = test system: CCRF-CEM; experiment: Cytotoxicity against human CEM cells; type: cell-based
[12] = test system: Huh-7; experiment: Cytotoxicity against human HuH7 cells; type: cell-based; conditions: human, huh-7
[13] = test system: Hepatitis C virus; experiment: Antiviral activity against Hepatitis C virus genotype 1b infected in human HuH7 cells assessed as inhibition of viral replication; type: functional, organism-based, Hepacivirus hominis
[14] = Cytotoxicity against HEL cells; type: cell-based; conditions: human
[15] = test system: Felid alphaherpesvirus 1; experiment: Antiviral activity against Feline herpesvirus infected in cat CRFK cells assessed as inhibition of virus-induced cytopathicity; type: functional, organism-based; conditions: Felid alphaherpesvirus 1, CRFK
[16] = test system: Human alphaherpesvirus 1; experiment: Antiviral activity against acyclovir-resistant thymidine kinase-deficient Herpes simplex virus 1 KOS infected in HEL cells assessed as inhibition of virus-induced cytopathicity; type: functional, organism-based; conditions: Human alphaherpesvirus 1, KOS
[17] = test system: Human alphaherpesvirus 2; experiment: Antiviral activity against Herpes simplex virus 2 G infected in HEL cells assessed as inhibition of virus-induced cytopathicity; type: functional, organism-based; conditions: Human alphaherpesvirus 2, strain G
[18] = test system: Human alphaherpesvirus 1; experiment: Antiviral activity against Herpes simplex virus 1 KOS infected in HEL cells assessed as inhibition of virus-induced cytopathicity; type: functional, organism-based; conditions: Human alphaherpesvirus 1, KOS
[19] = test system: MT4; experiment: Cytotoxicity against human MT4 cells assessed as cell viability by propidium iodide staining-based cell counting analysis
How it was run: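 MT-4 cultures, untreated or treated, were counted on an automated cell counter. Total and dead cells were enumerated by propidium iodide-based assay.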

[20] = test system: Human immunodeficiency virus 1; experiment: Antiviral activity against HIV1 infected in human MT4 cells assessed as p24 production after 3 days; conditions: Human immunodeficiency virus 1, MT4, 72 h

| Compound | EC50 [1] | EC50 [2] | IC50 [3] | IC50 [4] | IC50 [5] | IC50 [6] | IC50 [8] | IC50 [10] | CC50 [11] | also measured |
| --- | --- | --- | --- | --- | --- | --- | --- | --- | --- | --- |
| C[C@H](NP(=O)(N[C@@H](C)C(=O)OCc1ccccc1)OC[C@H]1O[C@@H](n2ccc(N)nc2=O)CS1)C(=O)OCc1ccccc1 | > 50 µM | > 50 µM | 85 µM | 87 µM | 38 µM | 93 µM | 116 µM | 86 µM |  | IC50 [7]: 106 µM; IC50 [9]: 57 µM |
| Cc1cn([C@H]2C[C@H](N=[N+]=[N-])[C@@H](CO)O2)c(=O)[nH]c1=O [ZIDOVUDINE] | 0.067 µM | 0.012 µM |  |  |  |  |  |  | > 250 µM |  |
| Cc1cn([C@H]2C=C[C@@H](COP(=O)(N[C@@H](C)C(=O)OCC(C)(C)C)N[C@@H](C)C(=O)OCC(C)(C)C)O2)c(=O)[nH]c1=O | 0.14 µM | 0.09 µM | 30 µM | 174 µM | 53 µM | 110 µM | 96 µM | 47 µM |  | IC50 [7]: 37 µM; IC50 [9]: 23 µM |
| C[C@H](NP(=O)(N[C@@H](C)C(=O)OCc1ccccc1)OC[C@@]1(N=[N+]=[N-])O[C@@H](n2ccc(=O)[nH]c2=O)[C@H](O)[C@@H]1O)C(=O)OCc1ccccc1 |  |  |  |  |  |  |  |  |  | CC50 ([12]; read-out: CC50): > 100 µM; EC50 ([13]; Huh-7, read-out: EC50): > 40 µM |
| CC(=O)Nc1ccn([C@H]2CS[C@@H](CO)O2)c(=O)n1 |  |  | ≥ 250 µM | > 250 µM | > 250 µM | 242 µM | > 250 µM | > 250 µM |  | IC50 [7]: > 250 µM; IC50 [9]: > 250 µM |
| C[C@H](NP(=O)(N[C@@H](C)C(=O)OCc1ccccc1)OC[C@@]1(N=[N+]=[N-])O[C@@H](n2ccc(N)nc2=O)[C@H](O)[C@@H]1O)C(=O)OCc1ccccc1 |  |  |  |  |  |  |  |  |  | CC50 ([12]; read-out: CC50): > 100 µM; EC50 ([13]; Huh-7, read-out: EC50): > 40 µM |
| CCOc1nc(N)nc2c1ncn2[C@@H]1O[C@H](COP(=O)(N[C@H](C)C(=O)OCC(C)(C)C)N[C@H](C)C(=O)OCC(C)(C)C)[C@@H](O)[C@@]1(C)F |  |  |  |  |  |  |  |  |  | CC50 ([12]; read-out: CC50): > 100 µM; EC50 ([13]; Huh-7, read-out: EC50): 0.23 µM |
| C[C@H](NP(=O)(N[C@@H](C)C(=O)OCC(C)(C)C)OC[C@@H]1CC[C@H](n2cnc3c(N)ncnc32)O1)C(=O)OCC(C)(C)C | 0.049 µM | 0.1 µM |  |  |  |  | 36 µM | 76 µM | 35 µM |  |
| NC(=O)c1ncn([C@@H]2O[C@H](CO)[C@@H](O)[C@H]2O)c1N [ACADESINE] |  |  |  |  | ≥ 250 µM | 165 µM | 210 µM | ≥ 250 µM |  | MCC [14]: > 100 µM; EC50 [15]: > 100 µM; EC50 [16]: > 100 µM; EC50 [17]: > 100 µM; EC50 [18]: > 100 µM |
| Nc1ccn([C@@H]2CS[C@H](CO)O2)c(=O)n1 [LAMIVUDINE] | 0.18 µM | 0.099 µM | > 250 µM | > 250 µM | > 250 µM | > 250 µM | > 250 µM | > 250 µM | > 250 µM | IC50 [7]: > 250 µM; IC50 [9]: > 250 µM |
| Nc1nc(NC2CC2)c2ncn([C@H]3C=C[C@@H](CO)C3)c2n1 [ABACAVIR] | 18 µM | 23 µM |  |  |  | 170 µM | > 250 µM | > 250 µM | > 250 µM |  |
| C[C@H](NP(=O)(N[C@@H](C)C(=O)OCC(C)(C)C)OC[C@H]1O[C@@H](n2cnc(C(N)=O)n2)[C@H](O)[C@@H]1O)C(=O)OCC(C)(C)C |  |  |  |  |  |  |  |  |  | CC50 ([12]; read-out: ED50 (the source's name)): > 100 µM; EC50 ([13]; Huh-7, read-out: ED50 (the source's name)): > 100 µM |
| CC(=O)Nc1ccn([C@H]2CS[C@@H](COP(=O)(N[C@@H](C)C(=O)OCc3ccccc3)N[C@@H](C)C(=O)OCc3ccccc3)O2)c(=O)n1 |  |  | > 250 µM | ≥ 250 µM |  | 155 µM | 120 µM |  |  |  |
| Cc1cn([C@H]2C[C@H](N=[N+]=[N-])[C@@H](COP(=O)(N[C@@H](C)C(=O)OCc3ccccc3)N[C@@H](C)C(=O)OCc3ccccc3)O2)c(=O)[nH]c1=O | 0.03 µM | 0.0092 µM |  |  |  |  |  |  | 30 µM |  |
| Nc1nc2c(ncn2COCCO)c(=O)[nH]1 [ACYCLOVIR] |  |  |  |  |  |  |  |  |  | MCC [14]: > 100 µM; EC50 [15]: > 100 µM; EC50 [16]: 23 µM; EC50 [18]: 0.23 µM; CC50 [19]: > 250 µM; EC50 [20]: > 250 µM |
